Test results published in the array DNA melting data of Ke et al. (doi:10.1101/2024.01.08.574731).

How the values were obtained:
[1] = folding enthalpy; higher = less favourable; fluorescence melt of hairpins on a sequencing array, two-state fit; details: sodium 0.088 M
Outline: (§1)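 With Cy3 and quencher oligos annealed, library hairpins on a sequenced MiSeq flow cell were imaged for Cy3 fluorescence in 50 mM Na-HEPES pH 8.0, 25 mM NaCl, in 2.5 °C steps up to 60 °C. Melting temperature and folding enthalpy were derived from bootstrapped two-state fits of signals normalised to pre-quench Cy3 and to control constructs. Four replicates were combined by inverse variance, with fitted temperatures raised by 9.35 °C to match UV melts.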

[2] = melting temperature; fluorescence melt of hairpins on a sequencing array, two-state fit, raised by 9.35 °C to match UV melts; details: sodium 0.088 M
Outline: as §1

Sequence | folding enthalpy [1] | Tm [2]
GATCTATCCGTAGATC ((((((....)))))) | -30.1 kcal/mol | 43.1 °C
GATCTATCGCTAGATC ((((((....)))))) | -15 kcal/mol | 39.8 °C
GATCTATCGGTAGATC ((((((....)))))) | -24.7 kcal/mol | 39.1 °C
GATCTATGATAGATC ((((((...)))))) | -25.2 kcal/mol | 37.3 °C
GATCTATTAATAGATC ((((((....)))))) | -37.8 kcal/mol | 45.2 °C
GATCTATTATTAGATC ((((((....)))))) | -34.1 kcal/mol | 43.2 °C
GATCTATTCTTAGATC ((((((....)))))) | -40.9 kcal/mol | 44.8 °C
GATCTATTGTAGATC ((((((...)))))) | -22.8 kcal/mol | 41 °C
GATCTATTTGTAGATC ((((((....)))))) | -35 kcal/mol | 45.2 °C
GATCTCAACCGAGATC ((((((....)))))) | -45.1 kcal/mol | 51.9 °C
GATCTCACAAGAGATC ((((((....)))))) | -38.7 kcal/mol | 53.7 °C
GATCTCACCGGAGATC ((((((....)))))) | -43.9 kcal/mol | 52.2 °C
GATCTCACGGGAGATC ((((((....)))))) | -39.3 kcal/mol | 51.7 °C
GATCTCACTAGAGATC ((((((....)))))) | -40.9 kcal/mol | 54.3 °C
GATCTCACTGAGATC ((((((...)))))) | -34 kcal/mol | 52.1 °C
GATCTCACTGGAGATC ((((((....)))))) | -40 kcal/mol | 51.3 °C
GATCTCAGACGAGATC ((((((....)))))) | -36.9 kcal/mol | 51.2 °C
GATCTCAGAGAGATC ((((((...)))))) | -36 kcal/mol | 55.4 °C
GATCTCAGCCGAGATC ((((((....)))))) | -39.6 kcal/mol | 52.6 °C
GATCTCAGCGGAGATC ((((((....)))))) | -38.3 kcal/mol | 53.7 °C
GATCTCAGTAGAGATC ((((((....)))))) | -37.4 kcal/mol | 54.1 °C
GATCTCAGTCGAGATC ((((((....)))))) | -35.1 kcal/mol | 54.1 °C
GATCTCAGTGGAGATC ((((((....)))))) | -40.9 kcal/mol | 52.6 °C
GATCTCATAAGAGATC ((((((....)))))) | -38.7 kcal/mol | 52.3 °C

Sequence | folding enthalpy [1] | Tm [2]
GATCTCATATGAGATC ((((((....)))))) | -43.8 kcal/mol | 54.2 °C
GATCTCATGAGAGATC ((((((....)))))) | -32 kcal/mol | 54.2 °C
GATCTCATGTGAGATC ((((((....)))))) | -36.2 kcal/mol | 52.9 °C
GATCTCATTGAGATC ((((((...)))))) | -34.9 kcal/mol | 54.2 °C
GATCTCCACCGAGATC ((((((....)))))) | -37.2 kcal/mol | 51.9 °C
GATCTCCATGGAGATC ((((((....)))))) | -42 kcal/mol | 57.4 °C
GATCTCCCCAGAGATC ((((((....)))))) | -42.9 kcal/mol | 55.7 °C
GATCTCCCCGAGATC ((((((...)))))) | -36.9 kcal/mol | 55.3 °C
GATCTCCCCTGAGATC ((((((....)))))) | -45.1 kcal/mol | 51.6 °C
GATCTCCCGGAGATC ((((((...)))))) | -37.4 kcal/mol | 53.8 °C
GATCTCCCTGGAGATC ((((((....)))))) | -43.7 kcal/mol | 59.4 °C
GATCTCCGCGGAGATC ((((((....)))))) | -50.1 kcal/mol | 60.9 °C
GATCTCCGTAGAGATC ((((((....)))))) | -42 kcal/mol | 55.1 °C
GATCTCCTCAGAGATC ((((((....)))))) | -37.7 kcal/mol | 55.9 °C
GATCTCGACGGAGATC ((((((....)))))) | -48.4 kcal/mol | 54.3 °C
GATCTCGATGGAGATC ((((((....)))))) | -33.4 kcal/mol | 52.9 °C
GATCTCGCAGAGATC ((((((...)))))) | -30.5 kcal/mol | 68 °C
GATCTCGCCAGAGATC ((((((....)))))) | -37.1 kcal/mol | 69 °C
GATCTCGCCCGAGATC ((((((....)))))) | -39.2 kcal/mol | 56.2 °C
GATCTCGCGCGAGATC ((((((....)))))) | -48.4 kcal/mol | 62.5 °C
GATCTCGCTGGAGATC ((((((....)))))) | -36.8 kcal/mol | 54.3 °C
GATCTCGGAAACAAGATC (((((.(....).))))) | -15 kcal/mol | 29 °C
GATCTCGGACGAGATC ((((((....)))))) | -35.1 kcal/mol | 60.3 °C
GATCTCGGAGGAGATC ((((((....)))))) | -44.4 kcal/mol | 55.7 °C

Sequence | folding enthalpy [1] | Tm [2]
GATCTCGGATGAGATC ((((((....)))))) | -33.7 kcal/mol | 57 °C
GATCTCGGTGGAGATC ((((((....)))))) | -4.26 kcal/mol | 68.6 °C
GATCTCGTACGAGATC ((((((....)))))) | -39.7 kcal/mol | 61.7 °C
GATCTCGTCAGAGATC ((((((....)))))) | -37.5 kcal/mol | 68.5 °C
GATCTCGTCGAGATC ((((((...)))))) | -31.1 kcal/mol | 55.7 °C
GATCTCGTGGAGATC ((((((...)))))) | -39 kcal/mol | 54.5 °C
GATCTCGTGTGAGATC ((((((....)))))) | -37 kcal/mol | 53.1 °C
GATCTCGTTGGAGATC ((((((....)))))) | -42.3 kcal/mol | 54.2 °C
GATCTCTAGAGAGATC ((((((....)))))) | -40.9 kcal/mol | 51 °C
GATCTCTAGGAGATC ((((((...)))))) | -39.1 kcal/mol | 52.9 °C
GATCTCTAGTGAGATC ((((((....)))))) | -36.9 kcal/mol | 50.3 °C
GATCTCTATAGAGATC ((((((....)))))) | -38.7 kcal/mol | 55 °C
GATCTCTCAGAGATC ((((((...)))))) | -33.8 kcal/mol | 54.2 °C
GATCTCTCCGGAGATC ((((((....)))))) | -39.6 kcal/mol | 56.2 °C
GATCTCTCTGGAGATC ((((((....)))))) | -42.8 kcal/mol | 54.8 °C
GATCTCTCTTGAGATC ((((((....)))))) | -37.9 kcal/mol | 53.5 °C
GATCTCTGGGAGATC ((((((...)))))) | -34.7 kcal/mol | 53.6 °C
GATCTCTGTGGAGATC ((((((....)))))) | -37.1 kcal/mol | 57.2 °C
GATCTCTTAGAGATC ((((((...)))))) | -38.9 kcal/mol | 53.1 °C
GATCTCTTCTGAGATC ((((((....)))))) | -39.8 kcal/mol | 54.7 °C
GATCTCTTGTGAGATC ((((((....)))))) | -48.6 kcal/mol | 53.1 °C
GATCTCTTTAGAGATC ((((((....)))))) | -44.9 kcal/mol | 61.8 °C
GATCTCTTTCGAGATC ((((((....)))))) | -28.2 kcal/mol | 52.2 °C
GATCTGAATCAGATC ((((((...)))))) | -34 kcal/mol | 44.7 °C

Sequence | folding enthalpy [1] | Tm [2]
GATCTGACAACAGATC ((((((....)))))) | -36.6 kcal/mol | 46.5 °C
GATCTGACATCAGATC ((((((....)))))) | -33.5 kcal/mol | 48.3 °C
GATCTGACGCCAGATC ((((((....)))))) | -33.5 kcal/mol | 48.6 °C
GATCTGACTACAGATC ((((((....)))))) | -36.9 kcal/mol | 49.5 °C
GATCTGAGGCAGATC ((((((...)))))) | -31.4 kcal/mol | 47.5 °C
GATCTGAGGGCAGATC ((((((....)))))) | -33.4 kcal/mol | 47.7 °C
GATCTGATACCAGATC ((((((....)))))) | -40.8 kcal/mol | 47.1 °C
GATCTGATTCCAGATC ((((((....)))))) | -34 kcal/mol | 48.5 °C
GATCTGCAGACAGATC ((((((....)))))) | -40 kcal/mol | 51.2 °C
GATCTGCCCACAGATC ((((((....)))))) | -37 kcal/mol | 52.4 °C
GATCTGCCCGCAGATC ((((((....)))))) | -46.4 kcal/mol | 59.7 °C
GATCTGCGACCAGATC ((((((....)))))) | -35 kcal/mol | 46.6 °C
GATCTGCGCACAGATC ((((((....)))))) | -38.3 kcal/mol | 52.8 °C
GATCTGCGCCAGATC ((((((...)))))) | -35.3 kcal/mol | 50.8 °C
GATCTGCGCTCAGATC ((((((....)))))) | -39.7 kcal/mol | 49.3 °C
GATCTGCGGGCAGATC ((((((....)))))) | -42.9 kcal/mol | 60.7 °C
GATCTGCGTTCAGATC ((((((....)))))) | -37.5 kcal/mol | 48.8 °C
GATCTGCTAACAGATC ((((((....)))))) | -37.1 kcal/mol | 50.4 °C
GATCTGCTAGCAGATC ((((((....)))))) | -48.5 kcal/mol | 60.9 °C
GATCTGCTCACAGATC ((((((....)))))) | -36.9 kcal/mol | 51.6 °C
GATCTGCTGACAGATC ((((((....)))))) | -39.7 kcal/mol | 50.5 °C
GATCTGCTGCCAGATC ((((((....)))))) | -39.2 kcal/mol | 49.8 °C
GATCTGCTGTCAGATC ((((((....)))))) | -32.2 kcal/mol | 51.6 °C
GATCTGGAAGCAGATC ((((((....)))))) | -37.8 kcal/mol | 50.8 °C
